According to ChEMBL document CHEMBL4325822, “Discovery of a tetrazolyl β-carboline with in vitro and in vivo osteoprotective activity under estrogen-deficient conditions” (Medchemcomm, 2018):
Active and inactive are the calls of the source. The calls are words filed in the database; no cut-off is given here.

How the values were obtained:
[1] = Toxicity in Sprague-Dawley rat model of OVX-induced bone loss assessed as uterine weight at 1 mg/kg, po via gavage for 12 weeks (reference value: 0.12 +/- 0.02 g); type: organism-based; settings: in vivo, 2016 h
Calvarial osteoblast [2] = assay: Cytotoxicity against Sprague-Dawley rat calvarial osteoblasts assessed as reduction in cell viability at 0.000001 to 1 uM after 48 hrs by MTT assay; type: cell-based
Summary of the method: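 Osteoblasts came from pooled calvaria of 1-2-day-old Sprague-Dawley pups, isolated by sequential dispase/collagenase digestion. Cells were exposed to compound at 1 pM to 1 µM for 48 h, and viability was measured by MTT.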

Rattus norvegicus [3] = assay: Antiosteoporotic activity in Sprague-Dawley rat model of OVX-induced bone loss assessed as protection against microarchitectural deterioration by measuring trabecular separation at 1 mg/kg, po via gavage for 12 weeks by microcomputed tomographic analysis (reference value: 1.31 +/- 0.06 millimeter); type: functional
Summary of the method: (§1)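 Adult female Sprague-Dawley rats were ovariectomized and left 12 weeks to become osteopenic. They then received 12 weeks of once-daily oral gavage (1% gum acacia vehicle) or subcutaneous estradiol, five days a week. Femurs were collected at sacrifice and scanned by micro-CT for BMD and trabecular microarchitecture. Ten rats per group; mean ± SEM.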

[4] = Toxicity in Sprague-Dawley rat model of OVX-induced bone loss assessed as luminal epithelial height at 5 mg/kg, po via gavage for 12 weeks (reference value: 27.29 +/- 0.96 umeter); type: organism-based; settings: in vivo, 2016 h
[5] = Antioxidant activity assessed as SNP-induced nitric oxide free radical scavenging activity at lower concentration after 150 mins by Griess reagent based method relative to control; type: functional
Summary of the method: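 Serial dilutions (1000 to 1.95 µg·ml⁻¹) were mixed with sodium nitroprusside (10 mM) and incubated 150 min. An equal volume of Griess reagent was added, and absorbance was read at 546 nm. Percentage scavenging was calculated relative to the control without compound.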

Calvarial osteoblast [6] = assay: Osteoprotective activity in Sprague-Dawley rat calvarial osteoblasts assessed as reduction in TNFalpha-induced apoptosis at 100 pM after 24 hrs by Annexin V/propidium iodide staining based FACS analysis relative to control; type: functional; parameters: scale not given: the % may be the effect or the level left
Summary of the method: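 Osteoblasts at 50–60% confluence, serum-withdrawn 3 h. Then 24 h with TNFα in α-MEM with 0.5% FBS, with 10 nM E2 as comparator. Annexin-V-FITC/PI staining, analysed by flow cytometry.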

[7] = Toxicity in Sprague-Dawley rat model of OVX-induced bone loss assessed as luminal epithelial height at 1 mg/kg, po via gavage for 12 weeks (reference value: 27.29 +/- 0.96 umeter); type: organism-based; settings: in vivo, 2016 h
[8] = Induction of osteoblast differentiation in Sprague-Dawley rat calvarial osteoblasts assessed as alkaline phosphatase activity at 100 pM after 48 hrs using PNPP as substrate by spectrophotometric method relative to control; type: functional
Summary of the method: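 Calvarial osteoblasts at 2 × 10³ cells/well. Treated 48 h with varied concentrations in differentiation medium (5% charcoal-treated FBS, 10 mM β-glycerophosphate, 50 µg·mL⁻¹ ascorbic acid). Total ALP read with PNPP substrate at 405 nm. Cell-free wells check for compound interference with substrate or absorbance.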

[9] = Increase in BMP2 mRNA expression in Sprague-Dawley rat calvarial osteoblasts at 100 pM by RT-PCR method relative to control; type: functional, Calvarial osteoblast
Summary of the method: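 Primary calvarial osteoblasts were lysed in TRIzol after treatment, and total RNA was extracted. Transcripts were quantified by real-time PCR using the comparative CT (ΔΔCT) method.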

[10] = Toxicity in Sprague-Dawley rat model of OVX-induced bone loss assessed as luminal area at 5 mg/kg, po via gavage for 12 weeks (reference value: 0.01 +/- 0.0004 mm2); type: organism-based; settings: in vivo, 2016 h
Rattus norvegicus [11] = assay: Antiosteoporotic activity in Sprague-Dawley rat model of OVX-induced bone loss assessed as decrease in serum CTX level at 1 to 5 mg/kg, po via gavage for 12 weeks by ELISA; type: functional, organism-based
Summary of the method: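 Ovariectomy model as above: 12 weeks of osteopenia, then 12 weeks of daily gavage or subcutaneous estradiol. Serum was separated at autopsy, and CTX and PINP were measured by ELISA kits.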

[12] = Antioxidant activity assessed as DPPH radical scavenging activity at 1000 ug/ml after 30 mins by spectrophotometric method relative to control; type: functional
Summary of the method: (§2)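 The compound was serially diluted from 1000 to 1.95 µg·ml⁻¹ and mixed 1:1 with DPPH in methanol. After 30 min at room temperature, absorbance was read at 517 nm. Scavenging (%) = [(Abc − Abs)/Abc] × 100, where Abc is DPPH without compound.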

Rattus norvegicus [13] = assay: Antiosteoporotic activity in Sprague-Dawley rat model of OVX-induced bone loss assessed as mineral apposition rate at 5 mg/kg, po via gavage for 12 weeks by microcomputed tomographic analysis (reference value: 0.169 +/- 0.004 umeter/day); type: functional
Summary of the method: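 Female Sprague-Dawley rats, 10-12 weeks old, ten per group, were ovariectomized and left 12 weeks for osteopenia. They were then dosed once daily by oral gavage for 12 weeks in 1% gum acacia vehicle. The estradiol arm received 100 µg·kg⁻¹ subcutaneously five days a week. Tetracycline and calcein were given intraperitoneally at 20 mg·kg⁻¹ each. Femur cross-sections (50 µm) were imaged by fluorescence microscopy for MAR and BFR.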

[14] = Antioxidant activity assessed as DPPH radical scavenging activity at 500 ug/ml after 30 mins by spectrophotometric method relative to control; type: functional; summary of the method: as §2
Rattus norvegicus [15] = assay: Antiosteoporotic activity in Sprague-Dawley rat model of OVX-induced bone loss assessed as protection against microarchitectural deterioration by measuring trabecular number at 5 mg/kg, po via gavage for 12 weeks by microcomputed tomographic analysis (reference value: 0.56 +/- 0.06 /millimeter); type: functional; summary of the method: as §1

In the case of `CCOC(=O)c1cc2c([nH]c3ccccc32)c(C(c2nnnn2C(C)(C)C)N2CCN(C)CC2)n1` (stereo not given), the Activity [1] is reported as 0.13 g, the Activity (Calvarial osteoblast [2]) is reported as “Non-Toxic” and the Activity (Rattus norvegicus [3]) is reported as 0.73 mm. It also gave an Activity [4] of 3.61 um, an Activity [5] of 4.07% and an Activity (Calvarial osteoblast [6]) of 47%. The Activity [7] was 3.7 um, the Emax at 0.0001 µM [8] was 89% and the “fold change (FC)” value [9] was 1.8 - 4.6. The Activity [10] was 0.012 mm2, the Activity (Rattus norvegicus [11]) was “Active” and the Activity [12] was 47.8%. The Activity (Rattus norvegicus [13]) was 0.92 micrometer/day, the Activity [14] was 43.5% and the Activity (Rattus norvegicus [15]) was 1.38 /millimeter.
